# Laboratory results as given in ChEMBL document CHEMBL1147172, “The synthesis of alpha,beta-unsaturated carbonyl derivatives with the ability to inhibit both glutathione S-transferase P1-1 activity and the proliferation of leukemia cells” (2007).
# Tested on: HL-60
# Assay: Antiproliferative activity against human HL60 cells after 72 hrs
# Format: functional
# Conditions: HL-60, 72 h
# How it was run: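 HL-60 cells grown in RPMI-1640 with 10% heat-inactivated FBS, penicillin, streptomycin and L-glutamine. Cells seeded at 1 × 10⁵ cells/mL and exposed to a range of compound concentrations for 72 h. Total cells (trypan blue positive and negative) counted by haemocytometer. Treated/untreated cell-number ratio used to calculate GI50.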
row,GI50,SMILES
1,8.6 µM,C=C(CCCC)C(=O)c1ccc(OCC(=O)OC)c(C)c1C
2,4.6 µM,C=C(CC)C(=O)c1ccc(OC(C)C(=O)OC)c(C)c1C (stereo not drawn)
3,6 µM,C=C(C)C(=O)c1ccc(OC(C)C(=O)OC)c(C)c1C (stereo not drawn)
4,> 60 µM,C=C(C)C(=O)c1ccc(OC(C)C(=O)O)cc1C (stereo not drawn)
5,> 60 µM,C=C(CC)C(=O)c1ccc(OC(C)C(=O)O)cc1C (stereo not drawn)
6,> 60 µM,C=C(C)C(=O)c1ccc(OCC(=O)O)cc1C
7,> 60 µM,C=C(CC)C(=O)c1ccc(OCC(=O)O)cc1C
8,11.2 µM,C=C(CCC)C(=O)c1ccc(OC(C)C(=O)O)c(C)c1C (stereo not drawn)
9,12.1 µM,C=C(CCCC)C(=O)c1ccc(OC(C)C(=O)O)c(C)c1C (stereo not drawn)
10,14.4 µM,C=C(CCCC)C(=O)c1ccc(OCC(=O)O)c(C)c1C
11,5.6 µM,C=C(CCC)C(=O)c1ccc(OC(C)C(=O)OC)c(C)c1C (stereo not drawn)
12,5.2 µM,C=C(CCCC)C(=O)c1ccc(OC(C)C(=O)OC)c(C)c1C (stereo not drawn)
13,> 60 µM,C=C(CC)C(=O)c1ccc(OC(C)C(=O)O)cc1Br (stereo not drawn)
14,> 60 µM,C=C(CC)C(=O)c1ccc(OCC(=O)O)cc1Br
15,> 60 µM,C=C(C)C(=O)c1ccc(OCC(=O)O)cc1Cl
16,> 60 µM,C=C(C)C(=O)c1ccc(OC(C)C(=O)O)cc1Cl (stereo not drawn)
17,> 60 µM,C=C(CC)C(=O)c1ccc(OC(C)C(=O)O)cc1Cl (stereo not drawn)
18,8.6 µM,C=C(CCC)C(=O)c1ccc(OCC(=O)OC)c(C)c1C
19,3.9 µM,C=C(CC)C(=O)c1ccc(OCC(=O)OC)c(Cl)c1Cl
20,> 60 µM,C=C(C)C(=O)c1ccc(OC(C)C(=O)O)cc1Br (stereo not drawn)
21,> 60 µM,C=C(CC)C(=O)c1ccc(OCC(=O)O)cc1Cl
22,19.3 µM,C=C(CCC)C(=O)c1ccc(OCC(=O)O)c(C)c1C
23,44.2 µM,C=C(CC)C(=O)c1ccc(OCC(=O)O)c(Cl)c1Cl [ETHACRYNIC ACID]
